Data: ChEMBL document CHEMBL1157790, “3'-bromo analogues of pyrimidine nucleosides as a new class of potent inhibitors of Mycobacterium tuberculosis” (J Med Chem, 2010)
Values after ≈ are worked out from the molar mass of the structure shown.

Assays:
[1] = Cytotoxicity against human HuH7 cells after 2 days by XTT assay; type: cell-based, Huh-7
Outline: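 Huh-7 cells seeded at 2 × 10⁴/well and allowed to attach 6-8 h, then exposed to 200, 100, 50, 10 and 1 μg/mL compound, DMSO control, 2 days at 37 °C. XTT reagent added for 4 h at 37 °C; absorbance read at 450-500 nm.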

[2] = Cytotoxicity against human HuH7 cells assessed as incorporation of [3H]thymidine into DNA after 2 days by scintillation counting; type: cell-based, Huh-7
Outline: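 Huh-7 cells plated at 1 × 10⁴/well, compounds at 200, 100, 50, 10 and 1 μg/mL in triplicate, DMSO control, 2 days at 37 °C. Pulsed with 0.5 μCi/well [³H]-thymidine for 12-18 h, harvested onto filters, and incorporated DNA label counted by liquid scintillation.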

[3] = tested on: Mycobacterium tuberculosis; assay: Antimycobacterial activity against Mycobacterium tuberculosis H37Ra at 100 ug/ml after 6 days by microplate alamar blue assay; type: functional; conditions: 144 h
Outline: (§1)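 H37Ra from frozen inoculum, 2.5 × 10⁵ CFU/mL final, in 7H9GC medium; compounds from 10 mg/mL DMSO stock tested at 100, 50, 25, 10, 5 and 1 μg/mL in triplicate, run twice. Incubated 6 days, then alamar blue plus Tween 80 added, read after 24 h visually and by fluorescence. Percent inhibition against bacteria-only and medium-only wells; MIC50 is the lowest concentration giving ~50% inhibition.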

[4] = tested on: Mycobacterium tuberculosis; assay: Antimycobacterial activity against Mycobacterium tuberculosis H37Ra at 25 ug/ml after 6 days by microplate alamar blue assay; type: functional; conditions: 144 h; outline: as §1
[5] = tested on: Mycobacterium tuberculosis; assay: Antimycobacterial activity against Mycobacterium tuberculosis H37Ra after 6 days by microplate alamar blue assay; type: functional; conditions: 144 h; outline: as §1
[6] = tested on: Mycobacterium tuberculosis; assay: Antimycobacterial activity against Mycobacterium tuberculosis H37Ra at 50 ug/ml after 6 days by microplate alamar blue assay; type: functional; conditions: 144 h; outline: as §1
[7] = tested on: Mycobacterium tuberculosis; assay: Antimycobacterial activity against Mycobacterium tuberculosis H37Ra at 2.5 ug/ml after 4 days; type: functional
Outline: (§2)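 THP-1 cells, 2 × 10⁵/well, differentiated 3 days with 100 nM PMA, then infected 3 h with ~10⁷ CFU H37Ra. Non-phagocytosed bacteria removed. Compounds at 25, 10, 5 or 1 μg/mL in triplicate, rifampicin or isoniazid controls at 2.5 μg/mL, 4 days. Lysates plated in serial dilution on 7H11, colonies counted at 2-3 weeks. Percent CFU reduction versus untreated control; run twice.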

[8] = tested on: Mycobacterium tuberculosis; assay: Antimycobacterial activity against Mycobacterium tuberculosis H37Ra at 10 ug/ml after 6 days by microplate alamar blue assay; type: functional; conditions: 144 h; outline: as §1
[9] = tested on: Mycobacterium tuberculosis; assay: Antimycobacterial activity against Mycobacterium tuberculosis H37Ra at 1 ug/ml after 6 days by microplate alamar blue assay; type: functional; conditions: 144 h; outline: as §1
[10] = tested on: Mycobacterium tuberculosis; assay: Antimycobacterial activity against Mycobacterium tuberculosis H37Ra at 25 ug/ml after 4 days; type: functional; outline: as §2
[11] = tested on: Mycobacterium tuberculosis; assay: Antimycobacterial activity against Mycobacterium tuberculosis H37Ra at 10 ug/ml after 4 days; type: functional; outline: as §2
[12] = tested on: Mycobacterium tuberculosis; assay: Antimycobacterial activity against Mycobacterium tuberculosis H37Ra at 5 ug/ml after 6 days by microplate alamar blue assay; type: functional; conditions: 144 h; outline: as §1
[13] = tested on: Mycobacterium tuberculosis; assay: Antimycobacterial activity against Mycobacterium tuberculosis H37Ra at 5 to 10 ug/ml after 6 days by microplate alamar blue assay; type: functional; outline: as §1

SMILES	CC50 at 48 h [1] [µg/mL]	CC50 at 48 h [2] [µg/mL]	inhibition at 100 µg/mL [3] [%]	MIC50 [5] [µg/mL]	inhibition at 50 µg/mL [6] [%]	further results
O=c1ccn([C@@H]2O[C@H](CO)[C@H](O)[C@H]2Br)c(=O)[nH]1	> 100	> 100	0			
O=c1[nH]c(=O)n([C@H]2C[C@H](F)[C@@H](CO)O2)cc1F			0			
Cc1cn([C@H]2C[C@H](I)[C@@H](CO)O2)c(=O)[nH]c1=O	> 100	> 100	0			
O=c1[nH]c(=O)n([C@H]2C[C@@H](Br)[C@@H](CO)O2)cc1F	> 100	> 100	100	25 (≈ 80.9 µM)	63	inhibition at 25 µg/mL [4]: 40%
CO[C@H]1/C=C/O[C@@]2(C)Oc3c(C)c(O)c4c(O)c(c(/C=N/N5CCN(C)CC5)c(O)c4c3C2=O)NC(=O)/C(C)=C\C=C\[C@H](C)[C@H](O)[C@@H](C)[C@@H](O)[C@@H](C)[C@H](OC(C)=O)[C@@H]1C [RIFAMPIN]				< 0.5		Activity [7]: >98%
Cc1cn([C@@H]2O[C@H](CO)[C@@H](Br)[C@@H]2O)c(=O)[nH]c1=O	> 100	> 100	50	1 (≈ 3.11 µM)		inhibition at 10 µg/mL [8]: 75%; inhibition at 1 µg/mL [9]: 50%; Activity [10]: >90%; Activity [11]: 80%
O=c1[nH]c(=O)n([C@H]2C[C@@H](Cl)[C@@H](CO)O2)cc1F	> 100	> 100	90	25 (≈ 94.5 µM)	60	inhibition at 25 µg/mL [4]: 40%
O=c1[nH]c(=O)n([C@H]2C[C@H](Br)[C@@H](CO)O2)cc1F	> 100	> 100	80	50 (≈ 162 µM)	50	
O=c1[nH]c(=O)n([C@@H]2O[C@H](CO)[C@H](O)[C@H]2Br)cc1F	> 100	> 100	0			inhibition at 25 µg/mL [4]: 50%
N[C@@H]1CONC1=O [CYCLOSERINE]				5 (≈ 49 µM)	100	inhibition at 25 µg/mL [4]: 80%; inhibition at 5 µg/mL [12]: 50%
NNC(=O)c1ccncc1 [ISONIAZID]				< 1		inhibition at 1 µg/mL [9]: 100%; Activity [7]: >98%
Cc1cn([C@H]2C[C@H](F)[C@@H](CO)O2)c(=O)[nH]c1=O [ALOVUDINE]			0			
O=c1[nH]c(=O)n([C@@H]2O[C@H](CO)[C@@H](Br)[C@@H]2O)cc1F	> 100	> 100	91	25 (≈ 76.9 µM)		inhibition at 25 µg/mL [4]: 50%
O=c1ccn([C@@H]2O[C@H](CO)[C@@H](Br)[C@@H]2O)c(=O)[nH]1	> 100	> 100	24			
Cc1cn([C@H]2C[C@H](Br)[C@@H](CO)O2)c(=O)[nH]c1=O	> 100	> 100	100	5 (≈ 16.4 µM)	82	Activity [10]: 90%; Activity [11]: 50%; inhibition (INH) [13]: 5%
Cc1cn([C@H]2C[C@H](Cl)[C@@H](CO)O2)c(=O)[nH]c1=O	> 100	> 100	68	50 (≈ 192 µM)	50	
O=c1[nH]c(=O)n([C@H]2C[C@H](I)[C@@H](CO)O2)cc1F	> 100	> 100	32			
O=c1[nH]c(=O)n([C@H]2C[C@@H](I)[C@@H](CO)O2)cc1F	> 100	> 100	40			
O=c1[nH]c(=O)n([C@H]2C[C@H](Cl)[C@@H](CO)O2)cc1F	> 100	> 100	40			
Cc1cn([C@@H]2O[C@H](CO)[C@H](O)[C@H]2Br)c(=O)[nH]c1=O	> 100	> 100	80	25 (≈ 77.9 µM)	60	
